These results are taken from ChEMBL document CHEMBL3352168, “Potent, orally available, selective COX-2 inhibitors based on 2-imidazoline core” (Eur J Med Chem, 2014).

Bounds are passed on as bounds.

For assay [1], the target named is T1, Prostaglandin G/H synthase 1 (Ovis aries) (UniProt P05979).
T1 sequence (whole entry): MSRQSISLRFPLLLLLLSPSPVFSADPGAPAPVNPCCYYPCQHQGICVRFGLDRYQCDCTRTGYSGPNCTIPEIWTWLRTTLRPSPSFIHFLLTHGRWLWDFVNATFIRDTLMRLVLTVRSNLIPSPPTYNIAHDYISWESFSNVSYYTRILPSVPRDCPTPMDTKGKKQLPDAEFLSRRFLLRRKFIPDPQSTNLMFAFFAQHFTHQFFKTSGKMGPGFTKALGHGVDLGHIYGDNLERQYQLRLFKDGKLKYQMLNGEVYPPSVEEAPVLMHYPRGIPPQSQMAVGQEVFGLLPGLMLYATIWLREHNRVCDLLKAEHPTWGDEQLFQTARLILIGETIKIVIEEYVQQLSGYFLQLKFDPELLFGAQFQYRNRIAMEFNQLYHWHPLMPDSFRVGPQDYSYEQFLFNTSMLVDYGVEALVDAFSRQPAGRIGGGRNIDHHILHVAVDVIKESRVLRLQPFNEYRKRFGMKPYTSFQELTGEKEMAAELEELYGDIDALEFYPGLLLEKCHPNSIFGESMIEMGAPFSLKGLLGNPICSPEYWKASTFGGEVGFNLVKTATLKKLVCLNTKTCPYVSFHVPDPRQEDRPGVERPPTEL
Put plainly: Inhibition of ovine COX1 using fluorometric substrate at 100 uM by fluorescent inhibitor screening assay.

In assay [2] the target is T2, Prostaglandin G/H synthase 2 (Homo sapiens, UniProt P35354).
T2 sequence (P35354 whole entry): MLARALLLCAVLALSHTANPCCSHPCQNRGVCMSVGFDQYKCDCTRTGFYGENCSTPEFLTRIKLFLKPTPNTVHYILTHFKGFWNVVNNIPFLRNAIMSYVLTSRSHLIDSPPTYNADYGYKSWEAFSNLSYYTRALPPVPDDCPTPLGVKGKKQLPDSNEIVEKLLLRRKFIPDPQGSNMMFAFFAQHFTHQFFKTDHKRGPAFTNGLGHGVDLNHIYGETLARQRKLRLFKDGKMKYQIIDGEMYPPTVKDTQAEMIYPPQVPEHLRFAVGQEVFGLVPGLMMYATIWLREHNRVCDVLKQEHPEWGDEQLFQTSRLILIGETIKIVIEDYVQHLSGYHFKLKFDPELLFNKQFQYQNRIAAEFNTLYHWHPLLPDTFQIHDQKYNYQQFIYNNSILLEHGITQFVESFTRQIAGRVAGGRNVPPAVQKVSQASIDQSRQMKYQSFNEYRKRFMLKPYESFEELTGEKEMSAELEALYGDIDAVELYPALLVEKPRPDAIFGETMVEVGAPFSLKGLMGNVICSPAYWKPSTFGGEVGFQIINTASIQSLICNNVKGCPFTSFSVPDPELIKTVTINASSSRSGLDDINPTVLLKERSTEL
The experiment in a line: Inhibition of human recombinant COX2 using fluorometric substrate by fluorescent inhibitor screening assay. The method, boiled down: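 Human recombinant COX-2 in 100 mM Tris-HCl pH 8.0 with heme and ADHP fluorometric substrate; inhibitor added at final […] (units as printed) from DMSO stocks; reaction started with arachidonic acid, 2 min at room temperature. Resorufin fluorescence read at ex 535/em 590 nm; % inhibition vs no-inhibitor activity; IC50 from concentration–inhibition curve, triplicate determinations.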

Assay [3] concerns the target T3, Prostaglandin G/H synthase 1 (Ovis aries, UniProt P05979).
T3 sequence (P05979 whole entry): T1 sequence (whole entry)
The experiment in a line: Inhibition of ovine COX1 using fluorometric substrate by fluorescent inhibitor screening assay. In a few lines:
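Ovine COX-1 in 100 mM Tris-HCl pH 8.0 with heme and ADHP fluorometric substrate; inhibitor from DMSO stock, reaction started by arachidonic acid, 2 min at room temperature. Resorufin fluorescence read at ex 535/em 590 nm; percent inhibition calculated against uninhibited activity; reported as % inhibition at 100 (units as printed).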

Broadly, the inhibition is the drop in the measured response relative to a control, in per cent. The IC50 is the point on the concentration scale where inhibition reaches its midpoint. As to `COc1ccc(C2=NCCN2c2ccc(S(C)(=O)=O)cc2)cc1Cl`, the inhibition in assay [1] was 1.2%. For the same compound, the 50% inhibitory concentration (IC50) in assay [2] is > 10 µM.
In the case of `CS(=O)(=O)c1ccc(N2CCN=C2c2cccc(Br)c2)cc1`, the inhibition in assay [1] is 12.6%. In addition, in assay [2], the 50% inhibitory concentration (IC50) worked out at 6.8 µM.
Regarding `COc1ccc(C2=NCCN2c2ccc(S(N)(=O)=O)cc2)cc1F`, the inhibition in assay [1] was -5.5%. For the same compound, in assay [2], the IC50 came to 9.5 µM.
Taken in the same sequence, the figures for `CS(=O)(=O)c1ccc(N2CCN=C2c2ccc(Cl)cc2)cc1` were 3.2% and 7.1 µM.
Taken in the same sequence, the figures for `CC1CN(c2ccc(S(N)(=O)=O)cc2)C(c2ccc(Cl)cc2)=N1` (racemic) were 3.2% and > 10 µM.
The like results for `CC1CN(c2ccc(S(C)(=O)=O)cc2)C(c2ccc(Cl)cc2)=N1` (racemic) were, in that order, -5.2% and > 10 µM.
Consider `COc1ccc(C2=NCCN2c2ccc(S(N)(=O)=O)cc2)cc1Cl`, for which the inhibition in assay [1] was determined as 3%. Further, the half-inhibitory concentration (IC50) in assay [2] stood at 6.2 µM.
Taken in the same sequence, the figures for `CS(=O)(=O)c1ccc(N2CCN=C2c2cccc(F)c2)cc1` were 0.7% and > 10 µM.
On to `Cc1cn(-c2ccc(S(C)(=O)=O)cc2)c(-c2ccc(Cl)cc2)n1`, for which the IC50 in assay [3] is > 100 µM.
For the compound `NS(=O)(=O)c1ccc(N2CCN=C2c2cccc(Cl)c2)cc1`, the inhibition in assay [1] is -8%. Moreover, in assay [2], the IC50 was determined as 2.5 µM.
Taken in the same sequence, the figures for `CS(=O)(=O)c1ccc(N2CCN=C2c2ccc(F)c(F)c2)cc1` were 9.2% and > 10 µM.
Consider `CC1CN(c2ccc(S(C)(=O)=O)cc2)C(c2cccc(Br)c2)=N1` (racemic), for which, in assay [1], the inhibition amounted to 11.1%. In addition, in assay [2], the 50% inhibitory concentration (IC50) is > 10 µM.
The like results for `CS(=O)(=O)c1ccc(N2CCN=C2c2ccc(F)cc2)cc1` were, in that order, 12.6% and > 10 µM.
Taken in the same sequence, the figures for `Cc1cccc(C2=NCCN2c2ccc(S(N)(=O)=O)cc2)c1` were 1.5% and > 10 µM.
Taken in the same sequence, the figures for `COc1cc(C2=NCCN2c2ccc(S(C)(=O)=O)cc2)ccc1F` were -4.3% and > 10 µM.
In the case of `CC1CN(c2ccc(S(N)(=O)=O)cc2)C(c2cccc(Br)c2)=N1` (racemic), the inhibition in assay [1] was 20.2%. The IC50 in assay [2] was > 10 µM.
